We go through two compounds from ChEMBL document CHEMBL4145471, “New 1,5 and 2,5-disubstituted tetrazoles-dependent activity towards surface barrier of Candida albicans” (Eur J Med Chem, 2018).

The source made the active and inactive calls.

For assay [1], the system named is Candida albicans. The assay is described as follows: Antifungal activity against Candida albicans ATCC 90028 after 72 hrs in presence of ergosterol by M27-A3 microdilution method. The assay is classed as functional. As to conditions: ATCC 90028, 72 h. Summed up: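 Ergosterol-modified M27-A3 assay. Compounds at 512-1 µg/mL serially diluted in RPMI; the 10^3 CFU/mL inoculum is made in RPMI with ergosterol (dissolved in 10% DMSO/1% Tween 80, heated), giving 400 µg/mL ergosterol in the wells. Itraconazole and amphotericin B serve as controls. Plates at 35°C, read after 72 h. MIC is the lowest concentration without visible growth; triplicate on three days, geometric means.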
(In general: Dilution methods test growth across graded concentrations, often in twofold steps.)

Assay [2] deals with Candida albicans. The assay is described as follows: Antifungal activity against Candida albicans ATCC 90028 assessed as reduction in cell adherence to human Caco2 cells at 0.0313 ug/ml preincubated for 2 hrs followed by compound washout and resuspended in RPMI medium measured after 18 hrs by colony counting assay relative to control. More on the design: scale not given: the % may be the effect or the level left. The assay is classed as functional. Summed up:
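Yeasts grown 18 h in YEPD at 30°C, then exposed at 10^4/mL to compound in RPMI for 2 h at 35°C with shaking. Washed twice in PBS, resuspended in RPMI and added to Caco-2 monolayers (18 h culture in EMEM/10% FCS) for 2 h at 37°C, 5% CO2. Non-adherent cells rinsed off, Caco-2 lysed with water, and adherent yeasts counted as colonies on Sabouraud agar after 18 h at 30°C. Expressed as % of cells added versus untreated; three experiments.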

Assay [3] has as its system Candida albicans. Description: Antifungal activity against Candida albicans ATCC 90028 infected in Galleria mellonella larvae assessed as increase in larvae survival at 16 ug/ml preincubated for 30 to 60 mins followed by fungal infection and measured every 24 hrs for 2 days. The assay is classed as functional, organism-based. Summed up: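 G. mellonella larvae (195±17 mg, ethanol-disinfected) were given 10 µL C. albicans suspension into the last right proleg. A single 10 µL dose at 16 µg/mL in RPMI (diluted from 1600 µg/mL stock) went into the last left proleg, either 30 min or 1 h after infection or 1 h or 30 min before it. Survival was checked every 24 h for 2 days. Untreated infected larvae and PBS-injected larvae served as controls; ≥3 independent experiments, mean±SEM.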

Assay [4] deals with Candida albicans. Description: Antifungal activity against Candida albicans ATCC 90028 infected in Galleria mellonella larvae assessed as increase in health score at 16 ug/ml treated for 60 mins post infection measured after 18 hrs. The class given is functional, organism-based.
The test system of assay [5] is Candida albicans. Description: Antifungal activity against Candida albicans ATCC 90028 infected in Galleria mellonella larvae assessed as increase in health score at 16 ug/ml treated for 60 mins post infection measured after 48 hrs. The class given is functional, organism-based. Summed up: (§1)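 Larvae (195±17 mg, ethanol-disinfected) were injected with 10 µL C. albicans into the last right proleg. Compound at 16 µg/mL in RPMI (10 µL) went into the last left proleg 30 min or 1 h after infection, or 1 h or 30 min before it. A health index was scored from mobility, cocoon formation, melanization and survival, with monitoring every 24 h for 2 days. Controls were infected and PBS-injected larvae.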

In assay [6] the test system is Candida albicans. Description: Antifungal activity against Candida albicans ATCC 90028 infected in Galleria mellonella larvae assessed as increase in larvae health score at 16 ug/ml treated for 30 mins post infection and measured after 18 to 48 hrs. The assay is classed as functional, organism-based. Summed up:
as §1

Assay [7] concerns Candida albicans. The assay is described as follows: Antifungal activity against Candida albicans ATCC 90028 infected in Galleria mellonella larvae assessed as increase in larvae health score at 16 ug/ml preincubated for 30 mins followed by fungal infection and measured after 18 to 48 hrs. The class given is functional, organism-based. Summed up:
as §1

Assay [8] relates to Candida albicans. The assay is described as follows: Induction of necrosis in Candida albicans ATCC 90028 biofilms at 256 ug/ml after 18 hrs by propidium iodide/acridine orange staining based confocal laser scanning microscopic analysis. The class given is functional, organism-based. Summed up:
(§2)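 Caco-2-free model: the TR146 epithelial layer, 21 days post-seeding on filter inserts, was inoculated with 1.0–1.2×10^5/mL log-phase ATCC 90028 yeast. Biofilms were treated at 256, 16 or 0.0313 µg/mL for 18–48 h at 37°C in 5% CO2 and washed with PBS. Unfixed cells were stained with propidium iodide (5 µg/mL) and acridine orange, then imaged by confocal laser scanning microscopy.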

Assay [9] deals with Candida albicans. The assay is described as follows: Induction of early apoptosis in Candida albicans ATCC 90028 biofilms at 256 ug/ml after 18 hrs by propidium iodide/acridine orange staining based confocal laser scanning microscopic analysis. The class given is functional, organism-based. Summed up: as §2
The test system of assay [10] is Candida albicans. Description: Induction of late apoptosis in Candida albicans ATCC 90028 biofilms assessed as formation of condense chromatin at 16 ug/ml after 18 hrs by propidium iodide/acridine orange staining based confocal laser scanning microscopic analysis. The assay is classed as functional, organism-based. Summed up:
as §2

Assay [11] relates to Candida albicans. The assay is described as follows: Induction of apoptosis in Candida albicans ATCC 90028 biofilms assessed as detection of DNA ladder at 256 ug/ml after 10 mins by […]. The assay is classed as functional, organism-based.
The test system of assay [12] is Candida albicans. The assay is described as follows: Synergistic antifungal activity against Candida albicans ATCC 90028 at 80 ug/ml after 48 hrs in presence of fluconazol by checkerboard assay. The class given is functional.

For the compound `CCOC(=O)CCn1nnc(-c2ccccc2)n1`, the minimum inhibitory concentration (MIC) (usually the smallest concentration in the dilution series that meets the test's criterion for growth inhibition) with Candida albicans [1] is 64 µg/mL. Besides, the Activity in the assay on Candida albicans [2] was 63.41%. Besides, the result in the assay on Candida albicans [3], in the assay with Candida albicans [4], with Candida albicans [6], in the assay on Candida albicans [7], in the assay on Candida albicans [8] and in the assay on Candida albicans [9] was Active. Also, the result in the assay with Candida albicans [10] was Active. Also, the outcome in the assay with Candida albicans [5] and with Candida albicans [11] was inactive.

Take `Cc1ccc(-c2nnn(CCCN3CCOCC3)n2)cc1`: in the assay with Candida albicans [12], the “fractional inhibitory concentration index (FICI)” value was greater than 1.
